The text below walks through data of ChEMBL document CHEMBL1926623, “Modification of olivomycin A at the side chain of the aglycon yields the derivative with perspective antitumor characteristics” (Bioorg Med Chem, 2011).

One data set has as its system K562. Briefly: Antiproliferative activity against human K562 cells after 72 hrs by MTT assay. The class given is functional, cell-based. The method, boiled down:
(§1)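 Cells from ATCC grown in DMEM or RPMI-1640 with 5% FCS, 2 mM L-glutamine, and penicillin/streptomycin at 37 °C, 5% CO2. 5 × 10³ log-phase cells per well were exposed to serial dilutions (from 10 mM DMSO stocks; 0.1% DMSO vehicle control), each dose in duplicate, for 72 h. MTT was added for 2 h and absorbance read at 540 nm. IC50 is the 50% viability inhibition versus vehicle. Mean ± SD of 4–5 independent experiments.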
(In general: Tetrazolium assays rely on reduction of a dye to a coloured formazan, in cell work by metabolically active cells.)

For a further data set, the system named is HCT-116. Briefly: Antiproliferative activity against human HCT116 cells after 72 hrs by MTT assay. The class given is functional, cell-based. Put shortly:
as §1

Data set [1] relates to P388. The data set is described as follows: Antitumor activity against mouse P388 cells xenografted in B6D2F1 mouse assessed as increase in lifespan at 2 mg/kg, ip administered daily for 5 days relative to untreated control. The class given is functional. As to conditions: route intraperitoneal. Put shortly:
(§2)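 Each group of 10 B6D2F1 mice received 10^6 P388 lymphoma cells ip on day 0. Drug was dissolved in 0.1% DMSO, diluted with saline and given once daily for 5 days; controls were untreated. ILS (%) = (Dt−Dc)/Dc × 100, where Dt and Dc are mean survival times in days for treated and control groups.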

Data set [2] has as its system B16. Briefly: Antitumor activity against mouse B16 cells xenografted in B6D2F1 mouse assessed as tumor growth inhibition at 2 mg/kg, iv administered on days 1,4,7,10,13,16,19 and 22 measured 28 days post tumor challenge. The following applies: B16, 672 h, read-out: GI. The data set is classed as functional. Put shortly:
(§3)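 B6D2F1 mice, 10 per group, received 10⁶ B16 melanoma cells s.c. into the right flank on day 0. Compound diluted in saline was given iv on days 1, 4, 7, 10, 13 (5 injections) or days 1–22 every third day (8 injections). Controls were left untreated, and mice were sacrificed by day 28. ITG% = (Mc−Mt)/Mc × 100, using calculated tumor weight (a×b×c)/2.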

Data set [3] is described as follows: Toxicity in mouse P388 cells xenografted B6D2F1 mouse assessed as mortality at 4 mg/kg, ip administered daily for 5 days. The following applies: in vivo, read-out: Activity. The class given is organism-based. The arrangement: dose 4 mg/kg, route intraperitoneal. The method, boiled down: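 B6D2F1 mice, 10 per group, were inoculated ip with 10^6 P388 cells on day 0. Drug in 0.1% DMSO, diluted in saline, was given daily for 5 days. Physical condition, body weight, behaviour, nutrition and hair cover were monitored daily. Mortality was scored as drug-related toxicity deaths.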

Data set [4] has as its system B16. Briefly: Antitumor activity against mouse B16 cells xenografted in B6D2F1 mouse assessed as tumor growth inhibition at 2 mg/kg, iv administered on days 1,4,7,10 and 13 measured 28 days post tumor challenge. The data set is classed as functional. As to conditions: B16, 672 h, read-out: GI. Put shortly:
as §3

In data set [5] the test system is P388. The data set is described as follows: Antitumor activity against mouse P388 cells xenografted in B6D2F1 mouse assessed as increase in lifespan at 1 mg/kg, ip administered daily for 5 days relative to untreated control. As to conditions: route intraperitoneal. The data set is classed as functional. The method, boiled down: as §2
The subject of data set [6] is Nucleic Acid. Briefly: Binding affinity to Salmon sperm DNA at 1.34 uM by Scatchard plot analysis. The class given is nucleic-acid assay. As to conditions: Salmonidae.
Data set [7] deals with Nucleic Acid. The data set is described as follows: Binding affinity to Salmon sperm DNA assessed as increase in fluorescence at 1.34 uM by spectrophotometry. The class given is nucleic-acid assay. The following applies: Salmonidae.
Data set [8] has as its system Nucleic Acid. The data set is described as follows: Binding affinity to Salmon sperm DNA assessed as increase in fluorescence at 1.34 uM by spectrophotometry. As to conditions: Salmonidae.

Usually IC50 stands for the concentration at which inhibition is half-maximal. A high value points to lower potency.

The structures appear in SMILES notation.

As to `CO[C@H]1[C@H](O)C[C@@H](O[C@@H]2C[C@H](Oc3cc(O)c4c(O)c5c(cc4c3)C[C@@H]([C@H](OC)C(=O)NCCN(C)C)[C@H](O[C@H]3C[C@H](O[C@H]4C[C@H](O[C@H]6C[C@@](C)(O)[C@@H](OC(=O)C(C)C)[C@H](C)O6)[C@H](O)[C@@H](C)O4)[C@H](O)[C@@H](C)O3)C5=O)O[C@H](C)[C@H]2OC(C)=O)O[C@@H]1C`, the IC50 came to 47 nM in the data set with K562 and 20 nM in the data set on HCT-116.
On to `CO[C@H]1[C@H](O)C[C@@H](O[C@@H]2C[C@H](Oc3cc(O)c4c(O)c5c(cc4c3)C[C@@H]([C@H](OC)C(=O)NCc3ccc(F)cc3)[C@H](O[C@H]3C[C@H](O[C@H]4C[C@H](O[C@H]6C[C@@](C)(O)[C@@H](OC(=O)C(C)C)[C@H](C)O6)[C@H](O)[C@@H](C)O4)[C@H](O)[C@@H](C)O3)C5=O)O[C@H](C)[C@H]2OC(C)=O)O[C@@H]1C`, for which the values for the IC50 in the data set on K562 and in the data set with HCT-116 were 148 nM and 278 nM, respectively.
In turn, `CNC(=O)[C@@H](OC)[C@@H]1Cc2cc3cc(O[C@H]4C[C@@H](O[C@@H]5C[C@@H](O)[C@H](OC)[C@@H](C)O5)[C@H](OC(C)=O)[C@@H](C)O4)cc(O)c3c(O)c2C(=O)[C@H]1O[C@H]1C[C@H](O[C@H]2C[C@H](O[C@H]3C[C@@](C)(O)[C@@H](OC(=O)C(C)C)[C@H](C)O3)[C@H](O)[C@@H](C)O2)[C@H](O)[C@@H](C)O1` yielded an IC50 in the data set on HCT-116 of 120 nM.
The same measure, in the same setting: then `CO[C@H]1[C@H](O)C[C@@H](O[C@@H]2C[C@H](Oc3cc(O)c4c(O)c5c(cc4c3)C[C@@H]([C@H](OC)C(N)=O)[C@H](O[C@H]3C[C@H](O[C@H]4C[C@H](O[C@H]6C[C@@](C)(O)[C@@H](OC(=O)C(C)C)[C@H](C)O6)[C@H](O)[C@@H](C)O4)[C@H](O)[C@@H](C)O3)C5=O)O[C@H](C)[C@H]2OC(C)=O)O[C@@H]1C`, with 100 nM.
Take `CO[C@H]1[C@H](O)C[C@@H](O[C@@H]2C[C@H](Oc3cc(O)c4c(O)c5c(cc4c3)C[C@@H]([C@H](OC)C(=O)NCCCO)[C@H](O[C@H]3C[C@H](O[C@H]4C[C@H](O[C@H]6C[C@@](C)(O)[C@@H](OC(=O)C(C)C)[C@H](C)O6)[C@H](O)[C@@H](C)O4)[C@H](O)[C@@H](C)O3)C5=O)O[C@H](C)[C@H]2OC(C)=O)O[C@@H]1C`: in the data set on HCT-116, half-maximal inhibition (IC50) required 156 nM.
Still for that read-out and setting: then `CO[C@H]1[C@H](O)C[C@@H](O[C@@H]2C[C@H](Oc3cc(O)c4c(O)c5c(cc4c3)C[C@@H]([C@H](OC)C(=O)NC3C4CC6CC(C4)CC3C6)[C@H](O[C@H]3C[C@H](O[C@H]4C[C@H](O[C@H]6C[C@@](C)(O)[C@@H](OC(=O)C(C)C)[C@H](C)O6)[C@H](O)[C@@H](C)O4)[C@H](O)[C@@H](C)O3)C5=O)O[C@H](C)[C@H]2OC(C)=O)O[C@@H]1C` (some centres undefined), with 180 nM.
Consider `COC(=O)[C@H](C)NC(=O)[C@@H](OC)[C@@H]1Cc2cc3cc(O[C@H]4C[C@@H](O[C@@H]5C[C@@H](O)[C@H](OC)[C@@H](C)O5)[C@H](OC(C)=O)[C@@H](C)O4)cc(O)c3c(O)c2C(=O)[C@H]1O[C@H]1C[C@H](O[C@H]2C[C@H](O[C@H]3C[C@@](C)(O)[C@@H](OC(=O)C(C)C)[C@H](C)O3)[C@H](O)[C@@H](C)O2)[C@H](O)[C@@H](C)O1`, for which the IC50 with K562 was found to be 63 nM; with HCT-116, 20 nM.
Take `CO[C@H]1[C@H](O)C[C@@H](O[C@@H]2C[C@H](Oc3cc(O)c4c(O)c5c(cc4c3)C[C@@H]([C@H](OC)C(=O)N[C@@H]3[C@@H](O)[C@@H](O)[C@@H](CO)O[C@H]3O)[C@H](O[C@H]3C[C@H](O[C@H]4C[C@H](O[C@H]6C[C@@](C)(O)[C@@H](OC(=O)C(C)C)[C@H](C)O6)[C@H](O)[C@@H](C)O4)[C@H](O)[C@@H](C)O3)C5=O)O[C@H](C)[C@H]2OC(C)=O)O[C@@H]1C`: the IC50 in the data set on K562 was 2390 nM; with HCT-116 it was above 12500 nM.
With `CO[C@H]1[C@H](O)C[C@@H](O[C@@H]2C[C@H](Oc3cc(O)c4c(O)c5c(cc4c3)C[C@@H]([C@H](OC)C(=O)[C@@H](O)[C@@H](C)O)[C@H](O[C@H]3C[C@H](O[C@H]4C[C@H](O[C@H]6C[C@@](C)(O)[C@@H](OC(=O)C(C)C)[C@H](C)O6)[C@H](O)[C@@H](C)O4)[C@H](O)[C@@H](C)O3)C5=O)O[C@H](C)[C@H]2OC(C)=O)O[C@@H]1C` [OLIVOMYCIN A], the values for the Activity in the data set with P388 [1] and in the data set on P388 [5] were 35% and 24%, respectively. The inhibition in vivo at 2 mg/kg was 45% in the data set with B16 [2] and 48% with B16 [4]. The mortality at 120 h in [3] was determined as 87%. The IC50 was 50 nM in the data set with K562 and 20 nM with HCT-116.
The molecule `CO[C@H]1[C@H](O)C[C@@H](O[C@@H]2C[C@H](Oc3cc(O)c4c(O)c5c(cc4c3)C[C@@H]([C@H](OC)C(=O)O)[C@H](O[C@H]3C[C@H](O[C@H]4C[C@H](O[C@H]6C[C@@](C)(O)[C@@H](OC(=O)C(C)C)[C@H](C)O6)[C@H](O)[C@@H](C)O4)[C@H](O)[C@@H](C)O3)C5=O)O[C@H](C)[C@H]2OC(C)=O)O[C@@H]1C` [OLIVOMYCIN SA] yielded a K with Nucleic Acid [6] of 2.1 ×10⁴ /M. Besides, the IC50 in the data set with K562 amounted to 2200 nM; with HCT-116 it was 2000 nM. Besides, the Activity result in the data set on Nucleic Acid [7] and with Nucleic Acid [8] was “Dose-dependent effect” each time.
